ChEMBL document CHEMBL1142314, “alpha- and beta-substituted phosphonate analogs of LPA as autotaxin inhibitors” (Bioorg Med Chem, 2008)

How the values were obtained:
[1] = molecular target: Autotaxin (Homo sapiens) (UniProt Q13822); test: Inhibition of autotaxin assessed as residual enzyme activity at 1 uM relative to control
In short: (§1)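 ATX activity measured with the compound present at 1 μM, 10 μM or 100 μM. Activity without compound served as the standard (100%), and results are reported as percent residual ATX activity.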

[2] = molecular target: Autotaxin (Homo sapiens) (UniProt Q13822); test: Inhibition of autotaxin assessed as residual enzyme activity at 10 uM relative to control; in short: as §1
[3] = molecular target: Autotaxin (Homo sapiens) (UniProt Q13822); test: Inhibition of autotaxin assessed as residual enzyme activity at 100 uM relative to control; in short: as §1

Activity [1] [%] | Activity [2] [%] | Activity [3] [%] | Compound
79 | 95 | 76 | CCCCCCCCCCCCCCCC(=O)NCC(=O)CP(=O)(O)O
88 | 88 | 56 | CCCCCCCCCCCCCCCC(=O)NCC(O)CP(=O)(O)O (stereo not given)
60 | 67 | 72 | CCCCCCCCCCCCCCCC(=O)N[C@@H](C)C(=O)CP(=O)(O)O
89 | 48 | 25 | CCCCCCCCCCCCCCCC(=O)N[C@@H](CC(C)C)C(=O)CP(=O)(O)O
59 | 22 | 11 | CCCCCCCCCCCCCCCC(=O)N[C@@H](Cc1ccc(OCc2ncc(C)c(OC)c2C)cc1)C(F)CP(=O)(O)O (stereo not given in full)
71 | 70 | 53 | CCCCCCCCCCCCCCCC(=O)N[C@@H](Cc1ccc(OCc2ncc(C)c(OC)c2C)cc1)C[C@@H](O)P(=O)(O)O
74 | 68 | 25 | CCCCCCCCCCCCCCCC(=O)N[C@@H](Cc1ccc(OCc2ncc(C)c(OC)c2C)cc1)CC(F)P(=O)(O)O (mixture of isomers)
115 | 57 | 13 | CCCCCCCCCCCCCCCC(=O)N[C@@H](C(C)C)C(O)CP(=O)(O)O (single isomer, unassigned; diastereomer a)
88 | 70 | 70 | CCCCCCCCCCCCCCCC(=O)N[C@@H](Cc1ccccc1)C(O)CP(=O)(O)O (single isomer, unassigned; diastereomer a)
93 | 75 | 26 | CCCCCCCCCCCCCCCC(=O)N[C@@H](Cc1c[nH]c2ccccc12)C(O)CP(=O)(O)O (stereo in doubt; 42)

The remaining lines, values behind:

Compound | Activity [1] [%] | Activity [2] [%] | Activity [3] [%]
CCCCCCCCCCCCCCCC(=O)N1CCCC1C(=O)CP(=O)(O)O (stereo not given) | 49 | 18 | 9
CCCCCCCCCCCCCCCC(=O)N1CCCC1C(O)CP(=O)(O)O (stereo not given) | 83 | 43 | 16
CCCCCCCCCCCCCCCC(=O)N[C@@H](Cc1c[nH]c2ccccc12)C(=O)CP(=O)(O)O | 91 | 70 | 28
CCCCCCCCCCCCCCCC(=O)N[C@@H](Cc1ccc(OCc2ncc(C)c(OC)c2C)cc1)C[C@H](O)P(=O)(O)O | 73 | 68 | 87
CCCCCCCCCCCCCCCC(=O)N[C@H](C(=O)CP(=O)(O)O)C(C)C | 109 | 77 | 24
CCCCCCCCCCCCCCCC(=O)N[C@@H](C)C(O)CP(=O)(O)O (mixture of isomers) | 50 | 14 | 25
CCCCCCCCCCCCCCCC(=O)N[C@@H](Cc1cn(Cc2ccccc2)c2ccccc12)C(O)CP(=O)(O)O (mixture of isomers) | 80 | 35 | 28
CCCCCCCCCCCCCCCC(=O)N[C@@H](Cc1cn(Cc2ncc(C)c(OC)c2C)c2ccccc12)C(O)CP(=O)(O)O (mixture of isomers) | 64 | 28 | 13
CCCCCCCCCCCCCCCC(=O)N[C@@H](CC(C)C)C(O)CP(=O)(O)O (single isomer, unassigned; diastereomer a) | 68 | 53 | 23
CCCCCCCCCCCCCCCC(=O)N[C@@H](Cc1c[nH]c2ccccc12)C(O)CP(=O)(O)O (single isomer, unassigned; diastereomer a) | 88 | 51 | 25
CCCCCCCCCCCCCCCC(=O)N[C@@H](CC(C)C)C(O)CP(=O)(O)O (single isomer, unassigned; diastereomer b) | 93 | 64 | 52
CCCCCCCCCCCCCCCC(=O)N[C@@H](COCc1ccccc1)C(O)CP(=O)(O)O (single isomer, unassigned; diastereomer b) | 78 | 46 | 61
CCCCCCCCCCCCCCCC(=O)N[C@@H](C(C)C)C(O)CP(=O)(O)O (stereo in doubt; 32) | 72 | 78 | 23
CCCCCCCCCCCCCCCC(=O)N[C@@H](Cc1ccccc1)C(O)CP(=O)(O)O (stereo in doubt; 37) | 92 | 99 | 67
CCCCCCCCCCCCCCCC(=O)N[C@@H](COCc1ccccc1)C(O)CP(=O)(O)O (stereo in doubt; 45) | 83 | 41 | 19
